Experimental data as given in ChEMBL document CHEMBL1155370, “Discovery and initial SAR of pyrimidin-4-yl-1H-imidazole derivatives with antiproliferative activity against melanoma cell lines” (Bioorg Med Chem Lett, 2010).
The source made the active and inactive calls. No cut-off for these calls is given here.

Columns and labels:
[1] = Growth inhibition of human A375P cells at 8.05 uM by MTT assay relative to total growth; format: functional; details: read-out: GI
[2] = (§1) Growth inhibition of human A375P cells by MTT assay; format: functional
Outline: (§2)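 A375P cells grown in DMEM with 10% FBS and 1% penicillin/streptomycin at 37 °C in 5% CO2. Cells were detached with trypsin-EDTA, seeded at 5×10^3 cells/well and left 24 h. They were then treated with a 12-point three-fold serial dilution. Viability was read by MTT reduction assay as absorbance at 590 nm.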

[3] = (§3) Growth inhibition of human WM3629 cells by MTT assay; format: functional
Outline: (§4)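 WM3629 cells kept in Tu2% medium. They were seeded at 5×10^3 cells/well, rested 24 h, then exposed to a 12-point three-fold serial dilution. GI50 was taken from an MTT reduction assay read at 590 nm.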

[4] = Selectivity ratio of GI50 for human WM3629 cells to GI50 for human A375P cells; format: functional
[5] = biological target: Serine/threonine-protein kinase Chk1 (Homo sapiens) (UniProt O14757); assay: Inhibition of CHK1 at 10 uM
Outline: (§5)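 Single-dose panel screen across 30 kinases at 10 µM, run in duplicate; % inhibition reported.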

[6] = biological target: Tyrosine-protein kinase SYK (Homo sapiens) (UniProt P43405); assay: Inhibition of SYK at 10 uM; outline: as §5
[7] = biological target: ALK tyrosine kinase receptor (Homo sapiens) (UniProt Q9UM73); assay: Inhibition of ALK at 10 uM; outline: as §5
[8] = biological target: Ribosomal protein S6 kinase beta-1 (Homo sapiens) (UniProt P23443); assay: Inhibition of p70S6K at 10 uM; outline: as §5
Ribosomal protein S6 kinase beta-1 (Homo sapiens), sequence (P23443 whole entry, looked up): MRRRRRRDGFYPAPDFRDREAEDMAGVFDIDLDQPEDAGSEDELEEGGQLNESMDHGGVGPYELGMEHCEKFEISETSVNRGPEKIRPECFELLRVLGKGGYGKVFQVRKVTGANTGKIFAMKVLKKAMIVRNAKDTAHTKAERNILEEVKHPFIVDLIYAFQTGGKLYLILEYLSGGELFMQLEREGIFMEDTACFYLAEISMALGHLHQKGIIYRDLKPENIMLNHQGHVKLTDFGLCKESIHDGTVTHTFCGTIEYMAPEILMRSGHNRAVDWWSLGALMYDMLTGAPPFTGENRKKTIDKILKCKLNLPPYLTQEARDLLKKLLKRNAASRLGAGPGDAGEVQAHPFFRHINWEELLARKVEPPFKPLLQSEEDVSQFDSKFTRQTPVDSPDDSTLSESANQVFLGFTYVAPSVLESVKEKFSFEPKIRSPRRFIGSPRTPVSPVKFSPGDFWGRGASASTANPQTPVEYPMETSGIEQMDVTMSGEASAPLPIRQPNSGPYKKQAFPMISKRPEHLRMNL

[9] = biological target: Cyclin-dependent kinase 2/cyclin E1 (Homo sapiens) (UniProt P24864+P24941); assay: Inhibition of CDK2/cyclin E at 10 uM; format: protein-complex assay; outline: as §5
[10] = biological target: Tyrosine-protein kinase Lyn (Homo sapiens) (UniProt P07948); assay: Inhibition of LYN at 10 uM; outline: as §5
[11] = biological target: Receptor-type tyrosine-protein kinase FLT3 (Homo sapiens) (UniProt P36888); assay: Inhibition of human FLT3 at 10 uM; outline: as §5
[12] = biological target: DNA-dependent protein kinase catalytic subunit (Homo sapiens) (UniProt P78527); assay: Inhibition of DNA-PK at 10 uM; outline: as §5
[13] = biological target: Proto-oncogene tyrosine-protein kinase Src (Homo sapiens) (UniProt P12931); assay: Inhibition of c-Src at 10 uM; outline: as §5
[14] = biological target: Serine/threonine-protein kinase PAK 4 (Homo sapiens) (UniProt O96013); assay: Inhibition of PAK4 at 10 uM; outline: as §5
[15] = biological target: Mitogen-activated protein kinase 8 (Homo sapiens) (UniProt P45983); assay: Inhibition of JNK1 at 10 uM; outline: as §5
[16] = biological target: Proto-oncogene tyrosine-protein kinase ROS (Homo sapiens) (UniProt P08922); assay: Inhibition of ROS at 10 uM; outline: as §5
[17] = biological target: Epidermal growth factor receptor (Homo sapiens) (UniProt P00533); assay: Inhibition of EGFR at 10 uM; outline: as §5
[18] = biological target: Focal adhesion kinase 1 (Homo sapiens) (UniProt Q05397); assay: Inhibition of human FAK at 10 uM; outline: as §5
Focal adhesion kinase 1 (Homo sapiens), sequence (Q05397 2-1052 limits assumed): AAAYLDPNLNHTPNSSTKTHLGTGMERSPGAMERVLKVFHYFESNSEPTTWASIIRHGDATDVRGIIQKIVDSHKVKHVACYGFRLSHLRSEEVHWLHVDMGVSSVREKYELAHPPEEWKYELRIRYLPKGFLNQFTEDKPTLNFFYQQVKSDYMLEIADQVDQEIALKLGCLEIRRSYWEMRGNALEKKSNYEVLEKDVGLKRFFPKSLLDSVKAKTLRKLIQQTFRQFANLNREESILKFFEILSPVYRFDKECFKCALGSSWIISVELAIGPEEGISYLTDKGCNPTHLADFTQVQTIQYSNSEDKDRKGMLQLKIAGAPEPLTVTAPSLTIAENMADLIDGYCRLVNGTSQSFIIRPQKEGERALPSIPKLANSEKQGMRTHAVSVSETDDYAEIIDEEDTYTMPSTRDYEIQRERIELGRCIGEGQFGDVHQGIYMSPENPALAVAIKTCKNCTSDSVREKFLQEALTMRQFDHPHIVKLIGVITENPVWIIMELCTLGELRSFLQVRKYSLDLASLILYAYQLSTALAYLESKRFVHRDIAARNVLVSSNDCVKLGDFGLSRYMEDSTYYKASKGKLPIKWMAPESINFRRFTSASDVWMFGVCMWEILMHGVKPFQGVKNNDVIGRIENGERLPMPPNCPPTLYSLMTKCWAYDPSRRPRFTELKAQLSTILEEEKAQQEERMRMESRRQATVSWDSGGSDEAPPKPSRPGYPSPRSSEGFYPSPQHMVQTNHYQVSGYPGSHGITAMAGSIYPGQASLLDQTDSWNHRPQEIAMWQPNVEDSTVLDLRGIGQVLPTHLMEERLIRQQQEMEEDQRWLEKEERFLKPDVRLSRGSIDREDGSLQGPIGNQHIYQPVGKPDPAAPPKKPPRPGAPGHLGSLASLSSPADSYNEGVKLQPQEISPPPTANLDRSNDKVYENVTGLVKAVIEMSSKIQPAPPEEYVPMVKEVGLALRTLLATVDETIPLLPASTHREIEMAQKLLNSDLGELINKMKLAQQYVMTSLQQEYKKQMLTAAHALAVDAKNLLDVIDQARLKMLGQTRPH

[19] = biological target: Myotonin-protein kinase (Homo sapiens) (UniProt Q09013); assay: Inhibition of DMPK at 10 uM; outline: as §5
[20] = biological target: RAF proto-oncogene serine/threonine-protein kinase (Homo sapiens) (UniProt P04049); assay: Inhibition of cRAF at 10 uM; outline: as §5
RAF proto-oncogene serine/threonine-protein kinase (Homo sapiens), sequence (P04049 whole entry): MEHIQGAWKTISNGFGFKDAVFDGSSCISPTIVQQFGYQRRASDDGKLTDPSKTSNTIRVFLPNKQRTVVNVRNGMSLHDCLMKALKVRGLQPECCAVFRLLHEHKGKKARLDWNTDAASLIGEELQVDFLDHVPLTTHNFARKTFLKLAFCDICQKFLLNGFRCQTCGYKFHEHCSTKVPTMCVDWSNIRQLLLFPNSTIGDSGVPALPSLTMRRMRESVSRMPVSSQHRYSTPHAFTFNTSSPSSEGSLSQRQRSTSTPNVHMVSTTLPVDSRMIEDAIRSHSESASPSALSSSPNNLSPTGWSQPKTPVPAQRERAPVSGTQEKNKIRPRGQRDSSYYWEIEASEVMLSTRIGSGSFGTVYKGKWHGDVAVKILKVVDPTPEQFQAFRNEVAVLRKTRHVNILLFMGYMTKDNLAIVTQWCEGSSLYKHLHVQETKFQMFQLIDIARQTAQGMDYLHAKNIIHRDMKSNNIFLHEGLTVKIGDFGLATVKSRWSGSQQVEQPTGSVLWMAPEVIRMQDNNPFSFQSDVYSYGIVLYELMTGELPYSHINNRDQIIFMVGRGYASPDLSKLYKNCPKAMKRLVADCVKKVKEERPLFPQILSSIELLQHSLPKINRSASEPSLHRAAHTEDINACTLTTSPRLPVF

[21] = biological target: Mitogen-activated protein kinase 1 (Homo sapiens) (UniProt P28482); assay: Inhibition of ERK2 at 10 uM; outline: as §5
[22] = biological target: Protein kinase C alpha type (Homo sapiens) (UniProt P17252); assay: Inhibition of PKCalpha at 10 uM; outline: as §5
[23] = biological target: RAC-alpha serine/threonine-protein kinase (Homo sapiens) (UniProt P31749); assay: Inhibition of AKT1 at 10 uM; outline: as §5
[24] = biological target: BDNF/NT-3 growth factors receptor (Homo sapiens) (UniProt Q16620); assay: Inhibition of TrkB at 10 uM; outline: as §5
[25] = biological target: Serine/threonine-protein kinase mTOR (Homo sapiens) (UniProt P42345); assay: Inhibition of mTOR at 10 uM; outline: as §5
[26] = biological target: Cyclin-dependent kinase 1/cyclin B1 (Homo sapiens) (UniProt P06493+P14635); assay: Inhibition of CDK1/cyclin B at 10 uM; format: protein-complex assay; outline: as §5
[27] = biological target: Cyclin-dependent kinase 5/CDK5 activator 1 (Homo sapiens) (UniProt Q00535+Q15078); assay: Inhibition of CDK5/p25 at 10 uM; format: protein-complex assay; outline: as §5
Cyclin-dependent kinase 5/CDK5 activator 1 (Homo sapiens), sequence (Q00535 whole entry): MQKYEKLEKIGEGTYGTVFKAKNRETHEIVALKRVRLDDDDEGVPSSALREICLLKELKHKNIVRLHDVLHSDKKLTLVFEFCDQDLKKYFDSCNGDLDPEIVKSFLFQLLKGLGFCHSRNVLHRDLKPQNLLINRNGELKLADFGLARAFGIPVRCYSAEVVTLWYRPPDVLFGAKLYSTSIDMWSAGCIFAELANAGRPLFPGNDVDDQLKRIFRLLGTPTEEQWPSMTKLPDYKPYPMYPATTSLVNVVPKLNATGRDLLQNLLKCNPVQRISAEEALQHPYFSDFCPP
Cyclin-dependent kinase 5/CDK5 activator 1 (Homo sapiens), sequence (Q15078 99-307 partner limits assumed): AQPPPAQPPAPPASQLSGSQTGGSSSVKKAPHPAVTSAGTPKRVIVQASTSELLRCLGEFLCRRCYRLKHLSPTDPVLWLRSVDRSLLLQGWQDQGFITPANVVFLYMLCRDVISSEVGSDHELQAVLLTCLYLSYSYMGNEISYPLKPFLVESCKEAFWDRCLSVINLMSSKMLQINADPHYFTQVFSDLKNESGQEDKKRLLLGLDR

[28] = biological target: Insulin-like growth factor 1 receptor (Homo sapiens) (UniProt P08069); assay: Inhibition of IGF1R at 10 uM; outline: as §5
Insulin-like growth factor 1 receptor (Homo sapiens), sequence (P08069 31-736 limits assumed): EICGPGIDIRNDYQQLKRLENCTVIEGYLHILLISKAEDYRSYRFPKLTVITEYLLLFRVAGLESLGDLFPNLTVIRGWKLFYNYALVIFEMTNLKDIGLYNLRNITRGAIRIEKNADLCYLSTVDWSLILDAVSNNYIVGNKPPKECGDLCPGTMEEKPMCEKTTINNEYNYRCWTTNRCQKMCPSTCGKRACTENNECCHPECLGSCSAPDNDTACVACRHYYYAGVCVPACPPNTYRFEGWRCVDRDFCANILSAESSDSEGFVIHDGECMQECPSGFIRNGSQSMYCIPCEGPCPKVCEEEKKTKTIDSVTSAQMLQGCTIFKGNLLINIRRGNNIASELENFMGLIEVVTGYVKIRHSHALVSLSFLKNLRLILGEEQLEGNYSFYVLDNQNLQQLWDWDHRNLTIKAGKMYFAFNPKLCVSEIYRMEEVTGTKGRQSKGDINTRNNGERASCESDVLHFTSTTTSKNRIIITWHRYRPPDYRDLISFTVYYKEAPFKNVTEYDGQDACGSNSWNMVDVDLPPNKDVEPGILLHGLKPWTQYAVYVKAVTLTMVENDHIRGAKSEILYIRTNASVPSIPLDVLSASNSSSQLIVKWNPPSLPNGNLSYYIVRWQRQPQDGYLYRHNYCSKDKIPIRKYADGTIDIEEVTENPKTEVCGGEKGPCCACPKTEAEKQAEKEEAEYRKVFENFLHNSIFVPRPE
Insulin-like growth factor 1 receptor (Homo sapiens), sequence (P08069 741-1367 limits assumed): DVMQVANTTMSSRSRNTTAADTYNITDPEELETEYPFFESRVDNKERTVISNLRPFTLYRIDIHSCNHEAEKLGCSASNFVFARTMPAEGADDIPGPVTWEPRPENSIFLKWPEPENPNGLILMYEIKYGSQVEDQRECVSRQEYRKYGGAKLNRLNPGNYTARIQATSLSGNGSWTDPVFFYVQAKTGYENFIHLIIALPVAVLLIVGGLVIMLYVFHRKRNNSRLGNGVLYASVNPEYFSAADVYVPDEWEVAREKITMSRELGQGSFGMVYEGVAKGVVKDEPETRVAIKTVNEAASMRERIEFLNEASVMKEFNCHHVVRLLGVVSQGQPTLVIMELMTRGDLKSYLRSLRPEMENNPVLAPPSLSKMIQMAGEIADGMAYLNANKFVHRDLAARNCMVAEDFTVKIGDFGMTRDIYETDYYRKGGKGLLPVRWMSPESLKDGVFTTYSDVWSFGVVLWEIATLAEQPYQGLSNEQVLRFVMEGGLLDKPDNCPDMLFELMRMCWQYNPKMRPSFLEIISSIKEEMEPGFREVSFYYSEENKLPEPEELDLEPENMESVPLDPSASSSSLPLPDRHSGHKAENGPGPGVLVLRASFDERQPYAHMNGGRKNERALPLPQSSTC

[29] = biological target: Mitogen-activated protein kinase 14 (Homo sapiens) (UniProt Q16539); assay: Inhibition of p38alpha at 10 uM; outline: as §5
[30] = biological target: Dual specificity mitogen-activated protein kinase kinase 1 (Homo sapiens) (UniProt Q02750); assay: Inhibition of MEK1 at 10 uM; outline: as §5
Dual specificity mitogen-activated protein kinase kinase 1 (Homo sapiens), sequence (Q02750 whole entry): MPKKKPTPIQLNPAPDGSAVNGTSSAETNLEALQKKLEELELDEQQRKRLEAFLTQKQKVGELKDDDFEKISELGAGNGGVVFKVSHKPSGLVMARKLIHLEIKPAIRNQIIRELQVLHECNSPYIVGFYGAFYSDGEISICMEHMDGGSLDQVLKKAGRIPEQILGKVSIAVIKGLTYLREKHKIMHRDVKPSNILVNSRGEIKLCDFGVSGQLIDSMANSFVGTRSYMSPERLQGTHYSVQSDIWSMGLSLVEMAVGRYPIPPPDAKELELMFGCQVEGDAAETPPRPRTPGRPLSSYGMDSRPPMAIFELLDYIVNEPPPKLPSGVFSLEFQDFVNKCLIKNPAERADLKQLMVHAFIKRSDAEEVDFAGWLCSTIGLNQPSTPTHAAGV

[31] = Inhibition of PKA at 10 uM
Outline: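 Single-concentration screen at 10 µM within a 30-kinase panel, run in duplicate; read-out is percent inhibition of kinase activity.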

[32] = biological target: Tyrosine-protein kinase JAK3 (Homo sapiens) (UniProt P52333); assay: Inhibition of JAK3 at 10 uM; outline: as §5
[33] = biological target: Glycogen synthase kinase-3 beta (Homo sapiens) (UniProt P49841); assay: Inhibition of GSK3-beta at 10 uM; outline: as §5
Glycogen synthase kinase-3 beta (Homo sapiens), sequence (P49841 whole entry, looked up): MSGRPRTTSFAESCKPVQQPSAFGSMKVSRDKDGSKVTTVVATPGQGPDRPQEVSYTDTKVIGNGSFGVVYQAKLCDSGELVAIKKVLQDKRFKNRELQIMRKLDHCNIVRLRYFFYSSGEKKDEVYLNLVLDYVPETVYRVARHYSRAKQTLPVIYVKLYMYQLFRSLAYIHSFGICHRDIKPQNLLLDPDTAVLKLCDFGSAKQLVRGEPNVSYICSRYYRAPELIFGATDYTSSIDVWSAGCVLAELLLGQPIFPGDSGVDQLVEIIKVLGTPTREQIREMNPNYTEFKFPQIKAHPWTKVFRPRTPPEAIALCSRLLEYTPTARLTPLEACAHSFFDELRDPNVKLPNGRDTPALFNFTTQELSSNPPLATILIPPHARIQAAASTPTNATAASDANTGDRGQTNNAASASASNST

[34] = biological target: Macrophage-stimulating protein receptor (Homo sapiens) (UniProt Q04912); assay: Inhibition of RON at 10 uM; outline: as §5
A375P = assay: as §1; format: functional; outline: as §2
WM3629 = assay: as §3; format: functional; outline: as §4
[35] = Growth inhibition of human A375P cells at 164 uM by MTT assay relative to total growth; format: functional; details: read-out: GI

COc1ccc(-c2cc(C(=O)Nc3ccc(-c4nccn4-c4ccnc(NC[C@H](C)O)n4)cc3)co2)cc1
inhibition of growth at 8.05 µM [1]: < 66%
GI50 [2]: 8.05 µM
GI50 [3]: > 100 µM

C[C@H](O)CNc1nccc(-n2ccnc2C(=O)c2ccc(NC(=O)c3ccc(Cl)c(C(F)(F)F)c3)cc2)n1
GI50 [2]: 2.51 µM
GI50 [3]: 1.37 µM

C[C@H](O)CNc1nccc(-n2ccnc2-c2cccc(NC(=O)c3ccc(N4CCOCC4)c(C(F)(F)F)c3)c2)n1
RatioGI50 [4]: 5
GI50 [2]: 28.3 µM
GI50 [3]: 7.37 µM

C[C@H](O)CNc1nccc(-n2ccnc2-c2cccc(NC(=O)c3ccc(Cl)c(C(F)(F)F)c3)c2)n1
RatioGI50 [4]: 5
inhibition [5]: 5.9%
inhibition [6]: 13%
inhibition [7]: 0.8%
inhibition [8]: 17%
inhibition [9]: < 0%
inhibition [10]: 21%
inhibition [11]: 82%
inhibition [12]: 9.4%
inhibition [13]: < 0%
inhibition [14]: < 0%
inhibition [15]: < 0%
inhibition [16]: 0.19%
GI50 [2]: 4.49 µM
inhibition [17]: 1.7%
GI50 [3]: 0.62 µM
inhibition [18]: 0%
inhibition [19]: 7.6%
inhibition [20]: 99%
inhibition [21]: 10%
inhibition [22]: 1.1%
inhibition [23]: 5.1%
inhibition [24]: < 0%
inhibition [25]: 1.5%
inhibition [26]: 21%
inhibition [27]: 2.4%
inhibition [28]: 3.6%
inhibition [29]: 89%
inhibition [30]: < 0%
inhibition [31]: 6.8%
inhibition [32]: 0.21%
inhibition [33]: 14%
inhibition [34]: 5%

C[C@H](O)CNc1nccc(-n2ccnc2-c2cccc(NC(=O)Nc3ccc(Cl)c(Cl)c3)c2)n1
RatioGI50 [4]: 5
GI50 [2]: 5.93 µM
GI50 [3]: 0.65 µM

C[C@H](O)CNc1nccc(-n2ccnc2-c2ccc(NC(=O)c3ccc(N4CCOCC4)c(C(F)(F)F)c3)cc2)n1
GI50 [2]: > 100 µM
GI50 [3]: > 100 µM

C[C@H](O)CNc1nccc(-n2ccnc2-c2ccc(NC(=O)Nc3ccc(Cl)c(C(F)(F)F)c3)cc2)n1
GI50 [2]: 10.1 µM
GI50 [3]: 4.43 µM

C[C@H](O)CNc1nccc(-n2ccnc2-c2ccc(NC(=O)Nc3ccc(Cl)c(Cl)c3)cc2)n1
GI50 [2]: 17.8 µM
GI50 [3]: 2.45 µM

COc1ccc(-c2cc(C(=O)Nc3cccc(-c4nccn4-c4ccnc(NC[C@H](C)O)n4)c3)co2)cc1
RatioGI50 [4]: 5
GI50 (A375P): inactive
GI50 [3]: 22.3 µM

C[C@H](O)CNc1nccc(-n2ccnc2-c2cccc(NC(=O)Nc3ccc(N4CCOCC4)c(C(F)(F)F)c3)c2)n1
RatioGI50 [4]: 5
GI50 [2]: 34.6 µM
GI50 [3]: 3.28 µM

CNC(=O)c1cc(Oc2ccc(NC(=O)Nc3ccc(Cl)c(C(F)(F)F)c3)cc2)ccn1 [SORAFENIB]
GI50 [2]: 5.58 µM
GI50 [3]: 0.78 µM

C[C@H](O)CNc1nccc(-n2ccnc2-c2ccc(NC(=O)c3cc(-c4ccc(Cl)cc4)on3)cc2)n1
GI50 [2]: > 100 µM
GI50 [3]: > 100 µM

C[C@H](O)CNc1nccc(-n2ccnc2C(=O)c2ccc(NC(=O)Nc3ccc(Cl)c(C(F)(F)F)c3)cc2)n1
GI50 [2]: 9.29 µM
GI50 [3]: 3.51 µM

C[C@H](O)CNc1nccc(-n2ccnc2-c2cccc(NC(=O)Nc3ccc(Cl)c(C(F)(F)F)c3)c2)n1
RatioGI50 [4]: 5
GI50 [2]: 58.2 µM
GI50 [3]: > 100 µM

C[C@H](O)CNc1nccc(-n2ccnc2-c2cccc(NC(=O)c3coc(-c4cc(C(F)(F)F)ccc4Cl)c3)c2)n1
RatioGI50 [4]: 5
GI50 (WM3629): inactive

C[C@H](O)CNc1nccc(-n2ccnc2-c2ccc(NC(=O)c3ccc(Cl)c(C(F)(F)F)c3)cc2)n1
GI50 [2]: 79.2 µM
GI50 [3]: > 100 µM

C[C@H](O)CNc1nccc(-n2ccnc2-c2cccc(NC(=O)c3cc(-c4ccc(Cl)cc4)on3)c2)n1
RatioGI50 [4]: 5
GI50 [2]: 164 µM
GI50 [3]: > 100 µM
inhibition of growth at 164 µM [35]: < 66%

C[C@H](O)CNc1nccc(-n2ccnc2-c2cccc(NC(=O)Nc3cccc(C(F)(F)F)c3)c2)n1
RatioGI50 [4]: 5
GI50 [2]: 19.2 µM
GI50 [3]: 7.86 µM

C[C@H](O)CNc1nccc(-n2ccnc2-c2ccc(NC(=O)c3cc(N4CCOCC4)cc(C(F)(F)F)c3)cc2)n1
GI50 [2]: 35.6 µM
GI50 [3]: 2.25 µM

C[C@H](O)CNc1nccc(-n2ccnc2-c2ccc(NC(=O)c3ncc(-c4ccncc4)s3)cc2)n1
GI50 [2]: 139 µM
GI50 [3]: > 100 µM

Cc1cn(-c2cc(C(=O)Nc3cccc(-c4nccn4-c4ccnc(NC[C@H](C)O)n4)c3)cc(C(F)(F)F)c2)cn1
RatioGI50 [4]: 5
GI50 [2]: 6.72 µM
GI50 [3]: 3.49 µM

C[C@H](O)CNc1nccc(-n2ccnc2-c2ccc(NC(=O)Nc3cccc(C(F)(F)F)c3)cc2)n1
GI50 [2]: 7.19 µM
GI50 [3]: 12.9 µM

Cc1ccc2nc(NC(=O)Nc3cccc(-c4nccn4-c4ccnc(NC[C@H](C)O)n4)c3)sc2c1
RatioGI50 [4]: 5
GI50 [2]: 19.4 µM
GI50 [3]: 4.54 µM

C[C@H](O)CNc1nccc(-n2ccnc2-c2cccc(NC(=O)Nc3cccc(Cl)c3)c2)n1
RatioGI50 [4]: 5
GI50 [2]: 85.8 µM
GI50 [3]: > 100 µM

C[C@H](O)CNc1nccc(-n2ccnc2-c2cccc(NC(=O)c3cccc(C(F)(F)F)c3)c2)n1
RatioGI50 [4]: 5
GI50 (A375P): inactive
GI50 (WM3629): inactive

C[C@H](O)CNc1nccc(-n2ccnc2-c2ccc(NC(=O)Nc3cccc(Cl)c3)cc2)n1
GI50 [2]: 3.19 µM
GI50 [3]: 4.99 µM

C[C@H](O)CNc1nccc(-n2ccnc2-c2ccc(NC(=O)c3coc(-c4cc(C(F)(F)F)ccc4Cl)c3)cc2)n1
GI50 [2]: 2.23 µM
GI50 [3]: > 100 µM

C[C@H](O)CNc1nccc(-n2ccnc2-c2cccc(NC(=O)c3cc(N4CCN(C)CC4)cc(C(F)(F)F)c3)c2)n1
RatioGI50 [4]: 5
GI50 [2]: 10.4 µM
GI50 [3]: 9.13 µM

C[C@H](O)CNc1nccc(-n2ccnc2-c2cccc(NC(=O)c3ncc(-c4ccncc4)s3)c2)n1
RatioGI50 [4]: 5
GI50 [2]: > 100 µM
GI50 [3]: 13.8 µM
